Results of several laboratories.
Protocols differ between the studies behind these lines.
Target: Mitogen-activated protein kinase 9 (MAPK9, Homo sapiens, UniProt P45984)

COc1cc(Cl)c(C(=O)N[C@@H](CN[C@H]2CC[C@@H](N)CC2)Cc2ccc(C#N)cc2)cc1-c1ccc(CN[C@H](C)c2ccc(C)cc2)o1  remaining activity (enzyme activity; inhibitor; 1 µM): 93%
CCN(CC)CCNC(=O)c1c(C)[nH]c(/C=C2\C(=O)Nc3ccc(F)cc32)c1C  remaining signal (cell-free assay; 0.5 µM): 96.7%
CC1=C(C#N)[C@@H](c2ccc3[nH]nc(C)c3c2)C(C#N)=C(c2ccc(Cl)cc2)N1  remaining binding (cell-free assay; competition with immobilised ligand; 1 µM): 89.5%
CNC(=O)c1cc(Oc2ccc(NC(=O)Nc3ccc(Cl)c(C(F)(F)F)c3)cc2)ccn1  inhibition (enzyme activity; inhibitor; 10 µM): 54%
FC(F)c1nc2ccccc2n1-c1nc(N2CCOCC2)nc(N2CCOCC2)n1  remaining activity (enzyme activity; inhibitor; 10 µM): 87%
CC(=O)Nc1c(C(C)=O)c(=O)n(C)c2nc(-c3ccc(Cl)cc3Cl)c(-c3ccc(Cl)cc3)cc12  remaining binding (cell-free assay; competition with immobilised ligand; 1 µM): 100%
COc1cc2ncnc(Nc3ccc(Oc4ccccc4)c(C)c3C)c2cc1OC  inhibition (enzyme activity; inhibitor; 1 µM): 7%
Cn1c2c(c3ccc(Cl)c(Cl)c31)C(C#N)C1(CCNCC1)NC2=O (racemic)  ΔTm (thermal stability; DSF; 10 µM): 0.2 °C
CC(C)CC(=O)N1CCc2nc(-c3ccc(Br)cc3)nc(N(C)Cc3ccccc3)c2C1  remaining binding (cell-free assay; competition with immobilised ligand; 0.1 µM): 72%
Cc1ccc(C(=O)NCc2ccsc2)cc1C#Cc1cn(C(C)C)c2ncnc(N)c12  activity vs control (enzyme activity; inhibitor; 1 µM): 85%
Nc1nc(NC2CCCCC2)sc1C(=O)c1ccccc1  remaining activity (enzyme activity; inhibitor; 10 µM): 39%
Cn1c2c(Cl)c(Cl)ccc2c2cn[nH]c(=O)c21  ΔTm (thermal stability; DSF; 10 µM): 0 °C
Cc1cnc(NC2CCOCC2)nc1-n1cnc(C(=O)NC(CN)c2cc(F)cc(Cl)c2)c1 (centres unmarked)  remaining activity (enzyme activity; inhibitor; radiometric; 1 µM): 72%
CC(C)(O)c1cncc(-c2nc3ccc(F)cc3n2C2CC2)c1  remaining binding (cell-free assay; competition with immobilised ligand; 1 µM): 100%
COc1cc(Nc2cnc(C#N)c(O[C@H](C)CN(C)C)n2)ncc1-c1cnn(C)c1  remaining activity (enzyme activity; inhibitor; radiometric; 10 µM): 79%
O=C1Nc2ccc(Cl)cc2C1=Cc1cc(Cl)c(O)c(Cl)c1  remaining signal (cell-free assay; 0.5 µM): 100%
Cc1cc(NC(=O)c2cccc3cc(-c4cccc5[nH]nc(N)c45)ccc23)ccc1F  activity vs control (enzyme activity; inhibitor; 0.1 µM): 86%
Cc1ccc(NC(=O)c2ccc(CN3CCN(C)CC3)cc2)cc1Nc1nc(-c2cccnc2)cs1  remaining signal (cell-free assay; 0.5 µM): 110%
Cc1ccc(NC(=O)c2ccc(C)c(C(F)(F)F)c2)cc1C#Cc1nn(C2CCC(O)CC2)c2ncnc(N)c12 (centres unmarked)  remaining signal (cell-free assay; 10 µM): 13%
Cc1sc(C(=O)NC2COC2)cc1-n1cc(NC(=O)Nc2c(F)cccc2Cl)cn1  remaining activity (enzyme activity; inhibitor; 10 µM): 51.9%
CC(C)(O)[C@H]1CC[C@H](Nc2ccc3ncc(-c4cccc(C(F)(F)F)c4)n3n2)CC1  remaining activity (enzyme activity; inhibitor; 1 µM): 109%
CCN1CCC2(CC1)NC(=O)c1c(c3ccc(Cl)c(Cl)c3n1C)C2C#N (racemic)  ΔTm (thermal stability; DSF; 10 µM): -0.1 °C
CC(C)(C)c1nc2c(s1)c1nc(N)ncc1c1ccc(NS(=O)(=O)c3c(F)cccc3F)c(F)c12  remaining activity (enzyme activity; inhibitor; radiometric; 1 µM): 95%
CN1CCC2(CC1)NC(=O)c1c(c3ccc(Cl)c(Cl)c3n1C)C2C#N (racemic)  ΔTm (thermal stability; DSF; 10 µM): -0.2 °C
CNC(=O)Nc1ccc2c(c1)CC[C@@]21OC(=O)N(CC(=O)N(Cc2ccc(F)cc2)[C@@H](C)C(F)(F)F)C1=O  remaining binding (cell-free assay; competition with immobilised ligand; 1 µM): 70%
C[S+]([O-])c1ccc(-c2nc(-c3ccncc3)c(-c3ccc(F)cc3)[nH]2)cc1 (centres unmarked)  remaining signal (cell-free assay; 0.5 µM): 100%
O=C(NCc1ncc(C(F)(F)F)cc1Cl)c1ccc2c(c1)C1(CCS(=O)(=O)CC1)[C@@H](C1CC1)N2S(=O)(=O)c1ccc(F)cc1  remaining binding (cell-free assay; competition with immobilised ligand; 1 µM): 82%
CCC1(CC)NC(=O)c2c(c3ccc(Cl)c(Cl)c3n2C)C1C#N (centres unmarked)  ΔTm (thermal stability; DSF; 10 µM): 0.1 °C
Cc1cc(NC(=O)c2cccc(S(F)(F)(F)(F)F)c2)cc(-n2ccn3nc(-c4cccnc4)cc23)c1  remaining binding (cell-free assay; competition with immobilised ligand; 1 µM): 76.9%
Cn1c2c(Cl)c(Cl)ccc2c2cc(N)[nH]c(=O)c21  ΔTm (thermal stability; DSF; 10 µM): 0.7 °C
CN(C)C(=O)Cn1cc(-c2nc([C@@](C)(c3ccc(-c4cnc(N)nc4)cc3)C3CC3)no2)cn1  remaining binding (cell-free assay; competition with immobilised ligand; 1 µM): 75%
Cc1ccc(C(=O)Nc2ccc(CN3CCN(C)CC3)c(C(F)(F)F)c2)cc1C#Cc1cnc2cccnn12  remaining activity (enzyme activity; inhibitor; 23.5 nM): 62%
